In PubChem BioAssay:
The source made the active and inactive calls.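 Rule for the calls, unless noted: active = NADPH fluorescence slope more negative than the mean of all samples by about 3 SD, 99.7% confidence; inactive = the rest.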

What was measured:
[1] = inhibitors of TNFa-induced NFkB p65 translocation, primary screen, imaging, HUVEC, MLSMR starter and 10KST1 sets (AID 438;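 active = inhibition above 20% together with a positive visual image hit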;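 note: compound added about 3h40 before a 20 min TNFalpha stimulation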;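 for inhibition: signal is the nuclear over cytoplasmic p65 intensity ratio per well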); conditions: HUVEC TNFa-induced p65 nuclear translocation; cell count: measured here: nuclei count (cytotoxicity indicator), at 2.08 µM; inhibition: at 2 µM, stronger effect = higher value, 0% TNFa-plus-vehicle, 100% no-TNFa wells
[2] = endothelial E-selectin expression blockers – imaging, HUVEC, immunofluorescence, MLSMR starter and 10KST1 sets, primary screen (AID 487;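 active = visually confirmed hit in the image check and inhibition above 20%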;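 for inhibition: signal is fraction of cell area covered by stained E-selectin grains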;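 for nuclei count: 100% = median nuclei count of all wells on the same plate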); conditions: HUVEC TNFalpha-induced E-selectin immunofluorescence imaging, at 2 µM; inhibition: stronger effect = higher value; nuclei count: measured here: cell number, toxicity
[3] = Primary imaging screen for DUSP6 inhibitors that restore phospho-Erk in transfected HeLa cells, chemical complementation (AID 609;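 active = compounds giving at least 50% inhibition in the cell-based MKP-3 phosphatase rescue imaging test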;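 for inhibition: phospho-Erk level distribution per well compared with pooled transfected vehicle control wells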); conditions: HeLa MKP-3 transfected, phospho-Erk imaging KS statistic, at 10 µM, cells stimulated with TPA for 15 min
[4] = target: Dual specificity protein phosphatase 6 (Homo sapiens) (UniProt Q16828); assay: as above; conditions: HeLa MKP-3 transfected, phospho-Erk imaging KS statistic; at 10 µM; stronger effect = higher value; cells stimulated with TPA for 15 min
Chain of Dual specificity protein phosphatase 6 (Homo sapiens) (Q16828 whole entry, looked up): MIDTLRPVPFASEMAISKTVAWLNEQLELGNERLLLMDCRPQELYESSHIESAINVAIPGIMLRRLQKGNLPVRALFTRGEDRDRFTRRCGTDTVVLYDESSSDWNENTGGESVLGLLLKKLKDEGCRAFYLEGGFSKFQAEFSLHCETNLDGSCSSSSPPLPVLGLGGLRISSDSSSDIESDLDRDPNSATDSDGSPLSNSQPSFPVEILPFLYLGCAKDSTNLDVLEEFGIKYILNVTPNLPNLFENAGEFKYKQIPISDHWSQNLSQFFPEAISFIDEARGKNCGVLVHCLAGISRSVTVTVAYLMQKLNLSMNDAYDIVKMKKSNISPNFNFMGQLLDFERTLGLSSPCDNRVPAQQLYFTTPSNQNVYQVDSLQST

[5] = target: Voltage-gated potassium channel subunit beta-2 (Rattus norvegicus) (UniProt P62483); assay: inhibitors of rat Kvbeta2 reductase activity – biochemical, NADPH fluorescence, primary screen (AID 622;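 active = fluorescence slope higher than the sample average by over 3 SD, cut at about -0.22 in these data, passing the limit was not always enough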;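 note: slope of raw intensity against log time taken from 70 to 1610 s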); conditions: recombinant KvBeta, 4-cyanobenzaldehyde reduction, at 10 µM, stronger effect = higher value
Chain of Voltage-gated potassium channel subunit beta-2 (Rattus norvegicus) (P62483 whole entry, looked up): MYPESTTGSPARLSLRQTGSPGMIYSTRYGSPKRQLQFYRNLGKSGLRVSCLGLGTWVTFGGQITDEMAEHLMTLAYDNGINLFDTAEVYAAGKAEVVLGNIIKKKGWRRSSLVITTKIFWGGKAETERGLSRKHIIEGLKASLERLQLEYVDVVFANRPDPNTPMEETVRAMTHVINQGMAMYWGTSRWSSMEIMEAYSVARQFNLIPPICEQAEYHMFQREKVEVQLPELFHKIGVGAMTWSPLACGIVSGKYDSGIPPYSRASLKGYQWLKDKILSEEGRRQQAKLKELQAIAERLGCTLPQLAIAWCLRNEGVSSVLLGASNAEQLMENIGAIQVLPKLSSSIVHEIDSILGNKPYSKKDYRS

[6] = target: Voltage-gated potassium channel subunit beta-2 (Rattus norvegicus) (UniProt P62483); assay: enhancers of rat Kvbeta2 NADPH turnover – biochemical, NADPH fluorescence, primary screen (AID 623); conditions: Recombinant KvBeta, NADPH fluorescence decrease slope, 10 min; at 10 µM; stronger effect = lower value;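 note: fluorescence intensity change per second fitted from 20 to 320 s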
[7] = target: Alpha-2C adrenergic receptor (Homo sapiens) (UniProt P18825); assay: compounds altering alpha2C-coupled GIRK flux – cell-based, HEK293 alpha2C/GIRK1/2, thallium flux, primary screen (AID 624;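 active = fluorescence slope after compound addition differing from the mean of all screened samples at 99.7% confidence, in either direction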;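 note: slope of fluorescence ratio to pre-addition baseline per second over 15 to 24 s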); conditions: thallium flux BTC fluorescence, at 10 µM, actives lie on both sides
Chain of Alpha-2C adrenergic receptor (Homo sapiens) (P18825 whole entry, looked up): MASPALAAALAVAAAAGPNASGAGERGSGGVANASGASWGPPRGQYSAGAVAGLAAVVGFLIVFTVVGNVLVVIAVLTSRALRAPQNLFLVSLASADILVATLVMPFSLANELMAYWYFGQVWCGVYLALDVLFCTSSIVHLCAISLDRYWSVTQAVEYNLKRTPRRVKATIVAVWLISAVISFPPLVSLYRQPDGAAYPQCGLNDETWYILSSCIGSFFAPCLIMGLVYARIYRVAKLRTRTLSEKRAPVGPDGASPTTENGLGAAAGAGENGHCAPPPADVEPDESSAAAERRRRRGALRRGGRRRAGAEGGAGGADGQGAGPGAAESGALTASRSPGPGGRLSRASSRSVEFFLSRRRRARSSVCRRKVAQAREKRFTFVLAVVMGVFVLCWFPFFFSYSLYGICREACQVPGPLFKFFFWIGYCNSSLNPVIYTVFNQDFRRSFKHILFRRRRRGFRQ

[8] = inhibitors of larval lipid processing in zebrafish, primary screen, whole organism, PED6 fluorescence, gall bladder and intestine (AID 686;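 active = a full or partial loss of lipid-probe fluorescence in the fish gall bladder, intestine or both, judged by eye; inactive = no fluorescence loss, or compound toxic to the fish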;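 note: larvae 5 to 7 days old with five fish per well; signal comes from phospholipase A2 cleavage of quenched PED6 carried via bile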); conditions: Zebrafish larvae PED6 lipid processing, fluorescence scoring; screened at 20 µM (by protocol)
Method in brief: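 Incubation: overnight exposure of larvae to compound plus PED6 / Test system: live zebrafish larvae aged 5-7 days, whole organism / Amount: 5 larvae per well / Read-out basis: visual per-well fluorescence inhibition score / Signal: visual fluorescence microscopy scoring of gall bladder, gut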

[9] = loss of swimming-algae plug formation – whole organism, Chlamydomonas reinhardtii, WT vs cilia-less mutant, absorbance, 96-well, primary screen (AID 463189;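 active = inhibition at or above 50% relative to wild type and mutant plate controls; inactive = inhibition below 50%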;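 note: 0% = wild type cc124 cells in DMSO and 100% = ciliumless bld1 mutant cells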); conditions: Chlamydomonas reinhardtii gravitaxis, OD600 absorbance, 2 days; at 10 µM; stronger effect = higher value
[10] = measured here: cell density z-score
[11] = measured here: nuclear c-Myc green intensity z-score
[12] = measured here: nuclear pErk red intensity z-score, stronger effect = higher value

SMILES | cell count [1] | inhibition [1] | inhibition [2] | nuclei count [2] [%] | z-score [3, 10] | z-score [3, 11] | z-score [3, 12] | inhibition [4] | fluorescence slope [5] | NADPH fluorescence slope [6] | slope [7] | outcome [8] | inhibition [9]
N#Cc1c(SCC(N)=O)nsc1SCc1ccc(Cl)cc1 | 633 | -17.9% (inactive) | -60.5% (inactive) | 148 | 0.999 | -1.2 | -0.0749 | 17.7% (inactive) | -0.406 (inactive) | -1.2e-05 (inactive) | 0.00612 (inactive) | inactive | 26.4% (inactive)
COC(=O)c1ccc(CSc2ncnc3c2sc2nc(N4CCOCC4)c4c(c23)CCCC4)o1 | 565 | -11.6% (inactive) | 7.4% (inactive) | 164 | 0.509 | -1.97 | -0.0919 | 1.48% (inactive) | -0.237 (inactive) | -1e-05 (inactive) | 0.00899 (inactive) | inactive | -7.35% (inactive)
COc1ccc(-c2nn3c(C4CCCCC4)nnc3s2)cc1OC | 580 | -19.9% (inactive) | -19.9% (inactive) | 159 | -0.887 | 0.0164 | 0.338 | -18.6% (inactive) | -0.442 (inactive) | -0.000143 (inactive) | 0.00441 (inactive) | inactive | 25.1% (inactive)
CCOC(=O)CC(=O)CSc1nc2c(cc1C#N)CCCCCC2 | 706 | -1.3% (inactive) | 25.1% (inactive) | 180 | -0.436 | -0.188 | -0.491 | -8.95% (inactive) | -0.285 (inactive) | -5.2e-06 (inactive) | 0.00458 (inactive) | inactive | 0.237% (inactive)
CNC(=O)c1cc2c(ccc3ccccc32)oc1=N | 498 | -4% (inactive) | -64.4% (inactive) | 134 | 0.106 | 1.1 | -0.558 | -0.159% (inactive) | -0.075 (active) | -2.6e-05 (inactive) | 0.00187 (inactive) | inactive | 0.922% (inactive)
COc1ccc(-c2nnc3sc(COc4ccccc4)nn23)cc1 | 645 | -8.4% (inactive) | -95.8% (inactive) | 154 | -0.369 | -0.469 | -1.07 | 4.72% (inactive) | -0.445 (inactive) | -0.000151 (inactive) | 0.00767 (inactive) | inactive | 150% (active)
Fc1ccc(OCCOCCNCC2CCCO2)cc1 (centres undefined) | 369 | 0.4% (inactive) | -35.4% (inactive) | 84.5 | 0.189 | 0.788 | 0.463 | 15.1% (inactive) | -0.557 (inactive) | -4.4e-05 (inactive) | 0.00452 (inactive) | inactive | 43.6% (inactive)
CC(C)Cc1nc(NCCN2CCOCC2)c(C#N)c2c1COC(C)(C)C2 | 572 | 2.6% (inactive) | -114% (inactive) | 192 | -1.39 | 1.03 | 0.72 | -6.86% (inactive) | -0.302 (inactive) | 2.3e-05 (inactive) | 0.00502 (inactive) | inactive | 4.53% (inactive)
Cn1c(=O)c2c(nc(OCc3cccnc3)n2Cc2ccccc2)n(C)c1=O | 599 | 8.2% (inactive) | 3.5% (inactive) | 138 | 1.08 | -0.258 | 0.62 | -2.91% (inactive) | -0.517 (inactive) | -0.000111 (inactive) | 0.00473 (inactive) | inactive | -5.51% (inactive)
Cc1c(/C(O)=C2/C(=O)C(=O)N(CCCN3CCOCC3)C2c2ccncc2)cnn1-c1ccccc1 (centres undefined) | 518 | 8.4% (inactive) | -181% (inactive) | 149 | 0.69 | 0.756 | -0.189 | 8.76% (inactive) | -0.552 (inactive) | -1.5e-05 (inactive) | 0.00511 (inactive) | inactive | 15.5% (inactive)
CCCCOC(=O)CSC1=C(C#N)C(c2ccccc2OC)C(C#N)C(=O)N1 (centres undefined) | 504 | -3% (inactive) | -46% (inactive) | 116 | -0.706 | 0.338 | 1.09 | 9.39% (inactive) | -0.481 (inactive) | -0.000165 (inactive) | 0.00464 (inactive) | inactive | -21.1% (inactive)
COc1ccc2c(=O)c(-c3nc(C)cs3)coc2c1 | 559 | -18.2% (inactive) | -220% (inactive) | 141 | 1.07 | 0.0883 | 0.691 | 1.98% (inactive) | -0.543 (inactive) | -3.8e-05 (inactive) | 0.0045 (inactive) | inactive | 1.43% (inactive)
CC1(C)Cc2c(sc3c4nnnn4c4nnnn4c23)CO1 | 634 | -12.5% (inactive) | -30.9% (inactive) | 164 | 0.452 | 0.0526 | 0.417 | 20.8% (inactive) | -0.493 (inactive) | -9.6e-05 (inactive) | 0.0051 (inactive) | inactive | 27.1% (inactive)
